Consider 49 compounds from ChEMBL document CHEMBL3098056, “Small molecule inhibitors of anthrax lethal factor toxin” (Bioorg Med Chem, 2014).

SMILES strings stand for the structures. A value given as a limit tells only on which side of the number the result lay.

For one test, the target named is T1, Lethal factor (Bacillus anthracis, UniProt P15917).
T1 sequence (P15917 whole entry): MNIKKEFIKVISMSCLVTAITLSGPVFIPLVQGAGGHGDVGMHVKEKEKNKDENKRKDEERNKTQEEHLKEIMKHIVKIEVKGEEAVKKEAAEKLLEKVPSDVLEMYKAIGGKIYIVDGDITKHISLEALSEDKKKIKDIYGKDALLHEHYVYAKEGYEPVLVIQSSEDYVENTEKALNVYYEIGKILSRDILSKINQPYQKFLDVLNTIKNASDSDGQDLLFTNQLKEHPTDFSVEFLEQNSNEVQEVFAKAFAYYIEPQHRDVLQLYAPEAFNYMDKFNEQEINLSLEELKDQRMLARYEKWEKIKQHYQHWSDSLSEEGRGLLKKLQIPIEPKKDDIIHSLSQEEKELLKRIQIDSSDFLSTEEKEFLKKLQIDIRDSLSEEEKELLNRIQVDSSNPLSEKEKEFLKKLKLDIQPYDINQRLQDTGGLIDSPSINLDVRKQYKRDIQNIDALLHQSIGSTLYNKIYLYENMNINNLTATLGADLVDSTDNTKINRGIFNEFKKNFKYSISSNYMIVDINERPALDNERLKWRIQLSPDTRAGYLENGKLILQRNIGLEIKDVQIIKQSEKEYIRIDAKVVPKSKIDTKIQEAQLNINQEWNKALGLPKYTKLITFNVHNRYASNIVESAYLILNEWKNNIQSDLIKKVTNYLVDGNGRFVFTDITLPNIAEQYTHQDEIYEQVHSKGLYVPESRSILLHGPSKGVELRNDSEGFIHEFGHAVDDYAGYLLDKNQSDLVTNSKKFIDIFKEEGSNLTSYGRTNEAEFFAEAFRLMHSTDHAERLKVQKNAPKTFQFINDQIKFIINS
In words: Inhibition of Bacillus anthracis lethal factor assessed as MCA-KKVYPYPME[dnp]K amide cleavage after 30 mins by fluorescence plate reader analysis.

Test [1] concerns the target Botulinum neurotoxin type A (Clostridium botulinum, UniProt P0DPI0). In words: Inhibition of Clostridium bolulinum BoNT/A assessed as cleavage of MOCAc-Lys-Lys-Val-Tyr-Pro-Tyr-Pro-Met-Glu-Lys(Dnp)-NH2 after 40 mins by FRET assay. In outline: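 BoNT/A light chain (2 nM) in a 96-well FRET format. Reactions were stopped with acetic acid to 0.5% and cleaved-substrate fluorescence read at 485 nm with excitation at 398 nm. The same format served for IC50 and mechanism kinetics.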

For another test, the target named is T2, Interstitial collagenase (Homo sapiens, UniProt P03956).
T2 sequence (P03956 whole entry): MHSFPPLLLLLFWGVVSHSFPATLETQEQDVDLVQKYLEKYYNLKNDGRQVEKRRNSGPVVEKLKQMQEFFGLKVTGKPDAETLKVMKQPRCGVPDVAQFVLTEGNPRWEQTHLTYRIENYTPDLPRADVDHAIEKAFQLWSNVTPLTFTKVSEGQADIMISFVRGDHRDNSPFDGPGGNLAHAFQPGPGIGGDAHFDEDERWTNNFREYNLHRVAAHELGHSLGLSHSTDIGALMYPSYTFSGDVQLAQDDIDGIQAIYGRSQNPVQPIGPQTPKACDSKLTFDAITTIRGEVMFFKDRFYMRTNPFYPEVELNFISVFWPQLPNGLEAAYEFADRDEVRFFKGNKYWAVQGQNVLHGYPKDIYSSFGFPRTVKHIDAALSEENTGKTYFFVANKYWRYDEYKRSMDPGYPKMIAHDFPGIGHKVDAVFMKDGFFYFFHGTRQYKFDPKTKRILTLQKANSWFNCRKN
Nature of the test: Inhibition of human MMP-1 after 60 mins by FRET assay. In short, it runs like this: (§1)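 MMP-1 (38 nM) or MMP-9 (13 nM) with 50 fluorogenic substrate in 50 mM MOPS pH 6.0 and 0.05% NP-40, 37 °C for 60 min (linear range 90 min). Stopped with acetic acid (0.5% final); emission at 440 nm, excitation at 340 nm.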

The target in test [2] is Matrix metalloproteinase-9 (Homo sapiens, UniProt P14780). In words: Inhibition of human MMP-9 after 60 mins by FRET assay. In short, it runs like this:
as §1

Botulinum neurotoxin type A, sequence (P0DPI0 2-448 limits assumed): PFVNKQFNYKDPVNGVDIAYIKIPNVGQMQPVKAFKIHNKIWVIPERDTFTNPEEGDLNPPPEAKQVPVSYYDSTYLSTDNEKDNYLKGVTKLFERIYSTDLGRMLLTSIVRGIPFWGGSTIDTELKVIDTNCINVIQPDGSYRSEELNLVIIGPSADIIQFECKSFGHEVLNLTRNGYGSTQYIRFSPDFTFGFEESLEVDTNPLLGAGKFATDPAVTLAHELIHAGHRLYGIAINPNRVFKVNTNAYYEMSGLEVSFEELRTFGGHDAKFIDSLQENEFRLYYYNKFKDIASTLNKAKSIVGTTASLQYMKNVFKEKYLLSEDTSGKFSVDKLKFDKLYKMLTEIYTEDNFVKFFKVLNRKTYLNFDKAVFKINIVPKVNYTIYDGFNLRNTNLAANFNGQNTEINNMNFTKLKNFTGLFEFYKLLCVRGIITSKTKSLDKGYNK
Matrix metalloproteinase-9, sequence (P14780 whole entry): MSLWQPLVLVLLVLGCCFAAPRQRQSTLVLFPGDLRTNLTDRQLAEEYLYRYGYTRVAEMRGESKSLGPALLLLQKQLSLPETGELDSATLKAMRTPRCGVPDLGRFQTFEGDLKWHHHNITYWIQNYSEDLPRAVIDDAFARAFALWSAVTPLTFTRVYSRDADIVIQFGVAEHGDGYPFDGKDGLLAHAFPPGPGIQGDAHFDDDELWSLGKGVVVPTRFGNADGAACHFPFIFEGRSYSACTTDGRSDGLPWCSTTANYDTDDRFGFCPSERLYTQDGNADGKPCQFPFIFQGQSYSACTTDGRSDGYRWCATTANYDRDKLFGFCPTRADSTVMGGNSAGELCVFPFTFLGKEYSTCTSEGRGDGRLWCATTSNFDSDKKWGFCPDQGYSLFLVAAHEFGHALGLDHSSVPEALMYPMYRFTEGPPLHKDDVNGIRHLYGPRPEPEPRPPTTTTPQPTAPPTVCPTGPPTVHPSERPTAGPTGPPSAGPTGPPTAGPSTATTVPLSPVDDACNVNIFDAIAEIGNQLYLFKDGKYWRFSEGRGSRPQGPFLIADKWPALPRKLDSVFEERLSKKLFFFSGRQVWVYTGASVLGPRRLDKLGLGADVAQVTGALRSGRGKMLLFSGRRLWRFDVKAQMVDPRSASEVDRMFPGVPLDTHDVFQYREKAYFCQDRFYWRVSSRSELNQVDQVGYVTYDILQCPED

For the compound `COc1ccccc1CC(=O)Nc1ccc2nc(C)cc(N)c2c1`, the 50% inhibitory concentration (IC50) (at Lethal factor; in test [1]) was above 100 µM throughout.

Consider `Cc1cc(N)c2cc(NC(=O)Cc3ccccc3Cl)ccc2n1`, for which the concentration for half-maximal inhibition (IC50) (at Lethal factor; in test [1]) was above 100 µM each time.

`COc1ncccc1CCC(=O)Nc1ccc2nc(C)cc(N)c2c1`: the IC50 (commonly the point on the concentration scale where inhibition reaches its midpoint) on Lethal factor is 41 µM; in test [1], above 100 µM; on Interstitial collagenase, above 100 µM; in test [2] it was above 100 µM.

On to `COc1ccncc1CCC(=O)Nc1ccc2nc(C)cc(N)c2c1`, for which the IC50 is above 50 µM at Lethal factor and above 100 µM in test [1].

As to `COc1ccsc1CCC(=O)Nc1ccc2nc(C)cc(N)c2c1`, the IC50 (on Lethal factor; in test [1]) was above 100 µM in each case.

For `Cc1cc(N)c2cc(NC(=O)Nc3ccc4c(c3)OCO4)ccc2n1`, the concentration for half-maximal inhibition (IC50) is above 100 µM on Lethal factor and 41 µM in test [1].

With `Cc1cc(N)c2cc(NC(=O)Nc3ccc(-c4ccccc4)cc3)ccc2n1`, the IC50 (at Lethal factor; in test [1]) was 79 µM each time.

Take `COc1ccc(NC(=O)Nc2ccc3nc(C)cc(N)c3c2)cc1`: the concentration for half-maximal inhibition (IC50) at Lethal factor is above 100 µM; in test [1] it was 41 µM.

For the compound `CCOC(=O)c1ccc(NC(=O)Nc2ccc3nc(C)cc(N)c3c2)cc1`, the IC50 on Lethal factor was found to be 87 µM; in test [1], 51 µM.

Consider `Cc1cc(N)c2cc(NC(=O)Nc3ccc(F)cc3)ccc2n1`, for which the concentration for half-maximal inhibition (IC50) at Lethal factor was found to be 95 µM; in test [1] it was 32 µM.

On to `Cc1cc(N)c2cc(NC(=O)Nc3ccc(C(C)C)cc3)ccc2n1`, for which the IC50 on Lethal factor is 83 µM; in test [1] it was 62 µM.

Turning to `Cc1cc(N)c2cc(NC(=O)Nc3ccc(C(=O)c4ccccc4)cc3)ccc2n1`, the concentration for half-maximal inhibition (IC50) on Lethal factor is 26 µM; in test [1] it was 67 µM; on Interstitial collagenase, above 100 µM; in test [2] it was above 100 µM.

Turning to `Cc1cc(N)c2cc(NC(=O)NCc3ccccc3Cl)ccc2n1`, the concentration for half-maximal inhibition (IC50) on Lethal factor is 61 µM; in test [1] it was above 100 µM.

On to `COc1ccccc1CNC(=O)Nc1ccc2nc(C)cc(N)c2c1`, for which the half-maximal inhibitory concentration (IC50) (on Lethal factor; in test [1]) was above 100 µM in each case.

`Cc1cc(N)c2cc(NC(=O)c3cccc(-c4ccc(N(C)C)cc4)c3)ccc2n1`: the IC50 in test [1] is 69 µM; in test [2], above 100 µM.

Turning to `COc1ccc(/C=C/C(=O)Nc2ccc3nc(C)cc(N)c3c2)cc1`, the values for the IC50 (at Lethal factor; in test [1]) were 55 µM and above 100 µM, respectively.

For the compound `Cc1cc(N)c2cc(NC(=O)Cc3ccccc3)ccc2n1`, the 50% inhibitory concentration (IC50) (at Lethal factor; in test [1]) was above 100 µM throughout.

Consider `Cc1cc(N)c2cc(NC(=O)Cc3ccc4c(c3)OCO4)ccc2n1`, for which the IC50 (on Lethal factor; in test [1]) was above 100 µM throughout.

Turning to `Cc1cc(N)c2cc(NC(=O)c3ccc(-c4cccc5ncccc45)cc3)ccc2n1`, the half-maximal inhibitory concentration (IC50) at Lethal factor was determined as 10 µM; in test [1] it was 34 µM.

For `Cc1cc(N)c2cc(NC(=O)c3cccc(-c4cnc5ccccc5c4)c3)ccc2n1`, the concentration for half-maximal inhibition (IC50) was 5.7 µM on Lethal factor, 45 µM in test [1], above 100 µM at Interstitial collagenase and 16 µM in test [2].

As for `Cc1cc(N)c2cc(NC(=O)c3cccc(-c4cncc5ccccc45)c3)ccc2n1`, the IC50 on Lethal factor was 21 µM; in test [1], above 100 µM; on Interstitial collagenase, 50 µM; in test [2], 48 µM.

Turning to `Cc1cc(N)c2cc(NC(=O)c3cccc(-c4cccc5ncccc45)c3)ccc2n1`, the IC50 on Lethal factor is 33 µM; in test [1] it was 68 µM; against Interstitial collagenase it was 65 µM; in test [2], 50 µM.

As to `Cc1cc(N)c2cc(NC(=O)c3cccc(-c4cccc5cccnc45)c3)ccc2n1`, the IC50 at Lethal factor is 36 µM; in test [1], 79 µM; against Interstitial collagenase, above 100 µM; in test [2] it was above 100 µM.

Take `COc1ccc(CCC(=O)Nc2ccc3nc(C)cc(N)c3c2)cc1`: the concentration for half-maximal inhibition (IC50) (on Lethal factor; in test [1]) was above 100 µM throughout.

Regarding `COc1cccc(CCC(=O)Nc2ccc3nc(C)cc(N)c3c2)c1`, the IC50 (at Lethal factor; in test [1]) was above 100 µM in each case.

For `COc1ccc(OC)c(CCC(=O)Nc2ccc3nc(C)cc(N)c3c2)c1`, the half-inhibitory concentration (IC50) (at Lethal factor; in test [1]) was above 100 µM throughout.

Consider `COc1cccc(CCC(=O)Nc2ccc3nc(C)cc(N)c3c2)c1OC`, for which the half-maximal inhibitory concentration (IC50) (at Lethal factor; in test [1]) was above 100 µM each time.

Turning to `Cc1cc(N)c2cc(NC(=O)CCc3ccccc3OC(=O)c3ccccc3)ccc2n1`, the half-maximal inhibitory concentration (IC50) (at Lethal factor; in test [1]) was above 100 µM each time.

In the case of `Cc1cc(N)c2cc(NC(=O)CCc3ccccc3Cl)ccc2n1`, the IC50 (on Lethal factor; in test [1]) was above 100 µM in each case.

In the case of `Cc1cc(N)c2cc(NC(=O)CCc3ccccc3C)ccc2n1`, the IC50 (at Lethal factor; in test [1]) was above 100 µM throughout.

On to `Cc1cc(N)c2cc(NC(=O)CCc3ccccc3C(F)(F)F)ccc2n1`, for which the IC50 is 38 µM at Lethal factor, above 100 µM in test [1], above 100 µM against Interstitial collagenase and above 100 µM in test [2].

As for `Cc1cc(N)c2cc(NC(=O)CCc3ccc(F)cc3)ccc2n1`, the IC50 (at Lethal factor; in test [1]) was above 100 µM throughout.

On to `COc1ccccc1/C=C/C(=O)Nc1ccc2nc(C)cc(N)c2c1`, for which the IC50 on Lethal factor is 46 µM; in test [1], above 100 µM; on Interstitial collagenase, above 100 µM; in test [2], above 100 µM.

For the compound `COc1ccc(Br)cc1CCC(=O)Nc1ccc2nc(C)cc(N)c2c1`, the IC50 (at Lethal factor; in test [1]) was above 100 µM each time.

Consider `COc1ccc(Cl)cc1CCC(=O)Nc1ccc2nc(C)cc(N)c2c1`, for which the half-inhibitory concentration (IC50) (on Lethal factor; in test [1]) was above 100 µM each time.

Take `COc1cc(Cl)ccc1CCC(=O)Nc1ccc2nc(C)cc(N)c2c1`: the values for the concentration for half-maximal inhibition (IC50) (on Lethal factor; in test [1]) were 78 µM and above 100 µM, respectively.

`COc1cc(Br)ccc1CCC(=O)Nc1ccc2nc(C)cc(N)c2c1`: the concentration for half-maximal inhibition (IC50) was 58 µM at Lethal factor and above 100 µM in test [1].

Turning to `CCOc1ccccc1CCC(=O)Nc1ccc2nc(C)cc(N)c2c1`, the IC50 (at Lethal factor; in test [1]) was above 100 µM throughout.

`CCCOc1ccccc1CCC(=O)Nc1ccc2nc(C)cc(N)c2c1`: the IC50 (at Lethal factor; in test [1]) was above 100 µM throughout.

`Cc1cc(N)c2cc(NC(=O)c3cccc(C(=O)c4ccccc4)c3)ccc2n1`: the IC50 at Lethal factor was 73 µM; in test [1], above 100 µM.

Turning to `Cc1cc(N)c2cc(NC(=O)c3cccnc3)ccc2n1`, the concentration for half-maximal inhibition (IC50) (on Lethal factor; in test [1]) was above 100 µM throughout.

In the case of `Cc1cc(N)c2cc(NC(=O)c3ccco3)ccc2n1`, the IC50 on Lethal factor is above 100 µM; in test [1], 47 µM.

In the case of `Cc1cc(N)c2cc(NC(=O)c3cccc(N(C)C)c3)ccc2n1`, the IC50 (at Lethal factor; in test [1]) was above 100 µM throughout.

As for `Cc1cc(N)c2cc(NC(=O)c3ccc(N4CCOCC4)cc3)ccc2n1`, the half-inhibitory concentration (IC50) at Lethal factor is above 100 µM; in test [1] it was 27 µM.

For `Cc1cc(N)c2cc(NC(=O)c3cc4ccccc4o3)ccc2n1`, the results for the half-maximal inhibitory concentration (IC50) (at Lethal factor; in test [1]) were 90 µM and above 100 µM, respectively.

Take `COc1ccc2[nH]c(C(=O)Nc3ccc4nc(C)cc(N)c4c3)cc2c1`: the IC50 is 44 µM at Lethal factor, 35 µM in test [1] and above 100 µM in test [2].

Turning to `Cc1cc(N)c2cc(NC(=O)c3ccc(-c4ccccc4)cc3)ccc2n1`, the IC50 was 48 µM at Lethal factor, above 100 µM in test [1] and above 100 µM in test [2].

Consider `Cc1cc(N)c2cc(NC(=O)c3ccc(-c4cccnc4)cc3)ccc2n1`, for which the IC50 is 43 µM on Lethal factor, 23 µM in test [1] and above 100 µM in test [2].

Take `Cc1cc(N)c2cc(NC(=O)CCc3ccccc3)ccc2n1`: the IC50 (on Lethal factor; in test [1]) was above 100 µM each time.
